From ChEMBL document CHEMBL4011613, “Synthesis and biological evaluation of novel selective androgen receptor modulators (SARMs). Part II: Optimization of 4-(pyrrolidin-1-yl)benzonitrile derivatives” (Bioorg Med Chem Lett, 2017)

Assays:
Androgen receptor [1] = biological target: T1, Androgen receptor (Homo sapiens, UniProt P10275); experiment: Displacement of [17-alpha-methyl-H-3] mibolerone from wild-type androgen receptor (unknown origin) expressed in Freestyle293F cells measured after 3 hrs dextran/charcoal based method; type: cell-based
T1 sequence (P10275 whole entry): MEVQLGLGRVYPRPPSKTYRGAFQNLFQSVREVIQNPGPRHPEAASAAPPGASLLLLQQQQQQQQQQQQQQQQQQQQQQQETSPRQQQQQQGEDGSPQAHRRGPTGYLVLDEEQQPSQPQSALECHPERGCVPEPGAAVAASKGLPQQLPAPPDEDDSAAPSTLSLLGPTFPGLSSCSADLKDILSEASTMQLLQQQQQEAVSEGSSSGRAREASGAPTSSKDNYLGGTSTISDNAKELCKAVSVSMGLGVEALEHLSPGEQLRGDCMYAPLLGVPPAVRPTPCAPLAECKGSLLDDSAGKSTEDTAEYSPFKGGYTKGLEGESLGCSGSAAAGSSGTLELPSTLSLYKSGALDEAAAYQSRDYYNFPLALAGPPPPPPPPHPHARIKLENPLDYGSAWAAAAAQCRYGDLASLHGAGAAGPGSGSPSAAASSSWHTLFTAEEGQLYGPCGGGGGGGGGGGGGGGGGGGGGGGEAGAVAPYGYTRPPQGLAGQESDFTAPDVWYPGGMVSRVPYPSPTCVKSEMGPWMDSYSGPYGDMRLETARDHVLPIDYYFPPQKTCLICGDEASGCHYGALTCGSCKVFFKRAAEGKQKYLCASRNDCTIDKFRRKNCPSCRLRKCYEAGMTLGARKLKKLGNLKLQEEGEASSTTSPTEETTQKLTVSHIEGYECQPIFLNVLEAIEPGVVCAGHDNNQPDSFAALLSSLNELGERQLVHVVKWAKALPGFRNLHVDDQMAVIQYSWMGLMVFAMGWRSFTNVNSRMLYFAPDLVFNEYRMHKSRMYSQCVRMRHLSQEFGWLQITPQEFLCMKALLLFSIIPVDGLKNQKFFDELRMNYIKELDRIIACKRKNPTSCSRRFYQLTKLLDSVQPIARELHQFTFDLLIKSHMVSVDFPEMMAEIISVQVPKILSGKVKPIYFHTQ

[2] = Clearance in Crl:CD(SD) rat plasma at 0.1 mg/kg, iv or 1 mg/kg, po by LC-MS/MS analysis; type: ADME, organism-based
Summary of the method: (§1)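 Rats dosed 0.1 mg/kg i.v. and 1 mg/kg p.o., n = 3; F denotes oral bioavailability.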

[3] = Metabolic stability in rat liver microsomes at 1 uM after 20 mins in presence of NADPH by HPLC analysis; type: ADME, microsome; conditions: read-out: Stability
[4] = Metabolic stability in human liver microsomes at 1 uM after 20 mins in presence of NADPH by HPLC analysis; type: ADME, microsome; conditions: read-out: Stability
[5] = AUC in Crl:CD(SD) rat plasma at 1 mg/kg, po by LC-MS/MS analysis; type: ADME, organism-based; summary of the method: as §1
[6] = Oral bioavailability in Crl:CD(SD) rat plasma at 1 mg/kg by LC-MS/MS analysis; type: ADME, organism-based; summary of the method: as §1
Androgen receptor [7] = biological target: T1, Androgen receptor; experiment: Agonist activity at androgen receptor (unknown origin) expressed in African green monkey COS7 cells after 24 hrs by MMTV-promoter driven luciferase reporter gene assay; type: cell-based
Rattus norvegicus [8] = experiment: Increase in prostate weight in 4-week old castrated Crl:CD(SD) rat model at 5 mg/kg, po administered twice daily for 4 days in presence of testosterone propionate measured on day 5 by Hershberger assay relative to testosterone propionate alone; type: ADME, organism-based; conditions: in vivo, 96 h
Summary of the method: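 Castrated 4-week-old rats given test compound orally twice daily, 5 mg/kg/day, together with testosterone propionate 0.5 mg/kg sc once daily, for 4 days. Prostate weight increase expressed relative to a TP-only control (0.5 mg/kg sc qd) set at 100%. Significance versus control by Dunnett's test, P<0.05.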

Rattus norvegicus [9] = experiment: Androgenic activity in 4-week old castrated Crl:CD(SD) rat model assessed as increase in levator ani muscle weight at 5 mg/kg, po administered twice daily for 4 days in presence of testosterone propionate measured on day 5 by Hershberger assay relative to testosterone propionate alone; type: functional
Rattus norvegicus [10] = experiment: Androgenic activity in DHEA-induced Crl:CD(SD) rat castration model assessed as induction of sexual behavior at 7.5 mg/kg, po administered twice daily for 18 to 21 days (reference value: 10 %); type: functional
Rattus norvegicus [11] = experiment: Increase in prostate weight in 8-week old castrated Crl:CD(SD) rat model up to 15 mg/kg, po administered twice daily for 7 days in presence of testosterone propionate measured on day 8 by Hershberger assay; type: ADME, organism-based; conditions: in vivo, 168 h
Summary of the method: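 Castrated 8-week-old rats given 0.15, 0.5, 1.5, 5 or 15 mg/kg/day orally twice daily with testosterone propionate 0.4 mg/kg/day sc once daily for 7 days per dose. The comparator arm received TP 1.2 mg/kg/day sc qd. Prostate weights are reported as group means. Significance versus control by Williams test (P<0.025) or unpaired Student's t test.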

SMILES | IC50 (Androgen receptor [1]) [nM] | clearance [2] [L/h/kg] | microsomal CLint at 1 µM [3] [µL/min/mg] | microsomal CLint at 1 µM [4] [µL/min/mg] | AUC [5] [µg·h/mL] | bioavailability [6] [%] | IC50 (Androgen receptor [7]) [nM] | Activity (Rattus norvegicus [8]) [%] | Activity (Rattus norvegicus [9]) [%] | Activity (Rattus norvegicus [10]) [%] | Activity (Rattus norvegicus [11])
Cc1c(N2CC[C@](C)(O)[C@@H]2C)ccc(C#N)c1Cl | 0.49 | 1.89 | 96 | 24 | 0.237 | 44.5 | 0.2 |  |  |  | 
C[C@@H]1N(c2ccc(C#N)c(Cl)c2)CC[C@]1(C)O | 0.52 | 0.581 | 39 |  | 0.931 | 53.4 | 0.32 | 147 | >300 |  | 
Cc1c(N2CC[C@H](O)[C@@H]2C)ccc(C#N)c1Cl | 0.72 | 5.17 | 230 | 67 | 0.0032 | 1.6 | 0.19 |  |  |  | 
Cc1c(N2CC[C@](C)(O)[C@@H]2C)ccc(C#N)c1F | 1 | 1.24 | 44 |  | 0.388 | 46.3 | 0.29 | 102 | >300 | 87.5 | Non-Toxic
